ChEMBL document CHEMBL1122697, “Resolved 3-(3-hydroxyphenyl)-N-n-propylpiperidine and its analogues: central dopamine receptor activity” (1984)

How the values were obtained:
Rattus norvegicus [1] = assay: Motor activity with reserpine pretreatment at dose 100 uM/kg; type: functional
Rattus norvegicus [2] = organism: Rattus norvegicus; assay: […] without pretreatment was determined; motor activity 40% of control was observed at the highest dose; type: functional
Rattus norvegicus [3] = assay: Half-maximal decrease of DOPA accumulation (no reserpine pretreatment) in the limbic system of rat brain at dose 227 uM/kg; type: functional; set-up: scale not given: the % may be the effect or the level left
How it was run: (§1)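 Male Sprague-Dawley rats (200-300 g), not pretreated, received the drug sc in the neck, dissolved in saline. NSD 1015 (100 mg/kg) followed 35 min later. Dopa accumulation was measured in limbic and striatal portions. […] Statistics by Student's t test.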

Rattus norvegicus [4] = assay: Half-maximal decrease of DOPA accumulation (no reserpine pretreatment) in the striatum of rat brain at dose 227 uM/kg; type: functional; set-up: scale not given: the % may be the effect or the level left; how it was run: as §1
Rattus norvegicus [5] = organism: Rattus norvegicus; assay: Half-maximal decrease of DOPA accumulation upon reserpine pretreatment in the corpus striatum of rat brain; type: functional
Rattus norvegicus [6] = organism: Rattus norvegicus; assay: High dose of compound giving significant reduction and increase in motor activity without pretreatment was determined; motor activity 55% of control was observed at the highest dose; type: functional
How it was run: (§2)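 Non-pretreated male Sprague-Dawley rats received the compound sc in the neck (n = 4). They were placed singly in test cages and put into motility meters 5 min later. Motor activity was recorded over 5-35 min. The dose reported is the lowest giving a significant reduction or increase in activity, expressed as percent of controls.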

Rattus norvegicus [7] = assay: Reduction of DOPA accumulation upon reserpine pretreatment in the corpus striatum of rat brain at a dose of 100 umol/kg; type: functional
How it was run: (§3)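 Test drug dissolved in saline, injected sc in the neck. 30 min later, NSD 1015 100 mg/kg given. Dopa measured in brain portions (limbic, striatal) and expressed as percent reduction from control levels. Student's t test used for statistics.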

Rattus norvegicus [8] = assay: Reduction of DOPA accumulation upon reserpine pretreatment in the limbic system of rat brain at a dose of 100 umol/kg; type: functional; how it was run: as §3
Rattus norvegicus [9] = assay: Motor activity with reserpine pretreatment at dose 133 umol/kg; type: functional
Rattus norvegicus [10] = assay: Motor activity with reserpine pretreatment at dose 14 umol/kg; type: functional
Rattus norvegicus [11] = assay: Motor activity with reserpine pretreatment at dose 13 uM/kg; type: functional
Rattus norvegicus [12] = organism: Rattus norvegicus; assay: High dose of compound giving significant reduction and increase in motor activity without pretreatment was determined; motor activity 230% of control was observed at the highest dose; type: functional; how it was run: as §2
Rattus norvegicus [13] = organism: Rattus norvegicus; assay: Low dose of compound giving significant reduction and increase in motor activity without pretreatment was determined; motor activity 75% of control was observed at the lowest dose; type: functional; how it was run: as §2
Rattus norvegicus [14] = assay: Half-maximal decrease of DOPA accumulation (no reserpine pretreatment) in the striatum of rat brain at dose 0.8 uM/kg; type: functional; set-up: scale not given: the % may be the effect or the level left; how it was run: as §1
Rattus norvegicus [15] = assay: Half-maximal decrease of DOPA accumulation (no reserpine pretreatment) in the limbic system of rat brain at dose 0.8 uM/kg; type: functional; set-up: scale not given: the % may be the effect or the level left; how it was run: as §1
Rattus norvegicus [16] = assay: Effect on HVA level in rat brain striatum regions at a dose of 27 uM/kg sc 60 min before death; type: functional, organism-based
How it was run: (§4)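 They were killed 60 min later. DOPAC and HVA were measured by HPLC in limbic and striatal brain portions. Values are percent of control means ± standard error of the mean.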

Rattus norvegicus [17] = assay: Effect on DOPAC level in rat brain striatum regions at a dose of 27 uM/kg sc 60 min before death; type: functional, organism-based; how it was run: as §4
Rattus norvegicus [18] = assay: Effect on HVA level in rat brain limbic regions at a dose of 27 uM/kg sc 60 min before death; type: functional, organism-based; how it was run: as §4
Rattus norvegicus [19] = assay: (§5) Effect on DOPAC level in limbic system of rat brain at a dose of 27 uM/kg sc 60 min before death; type: functional, organism-based
How it was run: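 Male Sprague-Dawley rats (200-300 g) got a single sc dose of 27 μmol/kg, dissolved in saline. They were killed 60 min later. DOPAC and HVA were measured by HPLC in limbic and striatal brain portions. Values are percent of control means ± standard error of the mean.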

Rattus norvegicus [20] = assay: Motor activity with reserpine pretreatment at dose 53 uM/kg; type: functional
Rattus norvegicus [21] = organism: Rattus norvegicus; assay: Low dose of compound giving significant reduction and increase in motor activity without pretreatment was determined; motor activity 53% of control was observed at the lowest dose; type: functional; how it was run: as §2
Rattus norvegicus [22] = assay: Half-maximal decrease of DOPA accumulation (no reserpine pretreatment) in the limbic system of rat brain at dose 3.9 uM/kg; type: functional; set-up: scale not given: the % may be the effect or the level left; how it was run: as §1
Rattus norvegicus [23] = assay: Half-maximal decrease of DOPA accumulation (no reserpine pretreatment) in the striatum of rat brain at dose 0.98 uM/kg; type: functional; set-up: scale not given: the % may be the effect or the level left; how it was run: as §1
Rattus norvegicus [24] = assay: Motor activity with reserpine pretreatment at dose 265 umol/kg; type: functional
Rattus norvegicus [25] = assay: Motor activity with reserpine pretreatment at dose 7.0 umol/kg; type: functional
How it was run: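 Test drug dissolved in saline, given sc in the neck (n = 4). Rats placed singly in motility meter cages immediately after dosing. Motor activity recorded as accumulated counts over 0–30 min and compared with controls.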

Rattus norvegicus [26] = organism: Rattus norvegicus; assay: Half-maximal decrease of DOPA accumulation upon reserpine pretreatment in the limbic system of rat brain; type: functional
Rattus norvegicus [27] = assay: Motor activity with reserpine pretreatment at dose 213 uM/kg; type: functional
Rattus norvegicus [28] = organism: Rattus norvegicus; assay: Low dose of compound giving significant reduction and increase in motor activity without pretreatment was determined; motor activity 74% of control was observed at the lowest dose; type: functional; how it was run: as §2
Rattus norvegicus [29] = assay: Half-maximal decrease of DOPA accumulation (no reserpine pretreatment) in the limbic system of rat brain at dose 213 uM/kg; type: functional; set-up: scale not given: the % may be the effect or the level left; how it was run: as §1
Rattus norvegicus [30] = assay: Half-maximal decrease of DOPA accumulation (no reserpine pretreatment) in the striatum of rat brain at dose 27 uM/kg; type: functional; set-up: scale not given: the % may be the effect or the level left; how it was run: as §1
Rattus norvegicus [31] = assay: as §5; type: functional, organism-based; how it was run: as §4; remark: listed apart in the source
Rattus norvegicus [32] = assay: Motor activity with reserpine pretreatment at dose 3.3 uM/kg; type: functional
Rattus norvegicus [33] = organism: Rattus norvegicus; assay: […] without pretreatment was determined; motor activity 137% of control was observed at the highest dose; type: functional
Rattus norvegicus [34] = assay: Half-maximal decrease of DOPA accumulation (no reserpine pretreatment) in the limbic system of rat brain at dose 0.98 uM/kg; type: functional; set-up: scale not given: the % may be the effect or the level left; how it was run: as §1
Rattus norvegicus [35] = assay: Half-maximal decrease of DOPA accumulation (no reserpine pretreatment) in the striatum of rat brain at dose 0.24 uM/kg; type: functional; set-up: scale not given: the % may be the effect or the level left; how it was run: as §1
Rattus norvegicus [36] = organism: Rattus norvegicus; assay: Low dose of compound giving significant reduction and increase in motor activity without pretreatment was determined; motor activity 41% of control was observed at the lowest dose; type: functional; how it was run: as §2
Rattus norvegicus [37] = organism: Rattus norvegicus; assay: Low dose of compound giving significant reduction and increase in motor activity without pretreatment was determined; motor activity 32% of control was observed at the lowest dose; type: functional; how it was run: as §2
Rattus norvegicus [38] = assay: Half-maximal decrease of DOPA accumulation (no reserpine pretreatment) in the limbic system of rat brain at dose 0.83 uM/kg; type: functional; set-up: scale not given: the % may be the effect or the level left; how it was run: as §1
Rattus norvegicus [39] = organism: Rattus norvegicus; assay: Low dose of compound giving significant reduction and increase in motor activity without pretreatment was determined; motor activity 58% of control was observed at the lowest dose; type: functional; how it was run: as §2
Rattus norvegicus [40] = assay: Half-maximal decrease of DOPA accumulation (no reserpine pretreatment) in the limbic system of rat brain at dose 3.7 uM/kg; type: functional; set-up: scale not given: the % may be the effect or the level left; how it was run: as §1
Rattus norvegicus [41] = assay: Half-maximal decrease of DOPA accumulation (no reserpine pretreatment) in the striatum of rat brain at dose 3.7 uM/kg; type: functional; set-up: scale not given: the % may be the effect or the level left; how it was run: as §1
Rattus norvegicus [42] = organism: Rattus norvegicus; assay: High dose of compound giving significant reduction and increase in motor activity without pretreatment was determined; motor activity 92% of control was observed at the highest dose; type: functional; how it was run: as §2

Compound: CN1CCC[C@@H](c2cccc(O)c2)C1
- Accumulated counts (Rattus norvegicus [1]): 36
- Dose (Rattus norvegicus [2]): 227 µM/kg
- Control (Rattus norvegicus [3]): 48%
- Control (Rattus norvegicus [4]): 51%
- ED50 (Rattus norvegicus [5]): 10 µmol/kg

Compound: Oc1cccc([C@@H]2CCCNC2)c1
- Control (Rattus norvegicus [3]): 50%
- Control (Rattus norvegicus [4]): 44%
- Dose (Rattus norvegicus [6]): 227 µM/kg
- Reduction (Rattus norvegicus [7]): 26%
- Reduction (Rattus norvegicus [8]): 19%

Compound: CN1CCC[C@H](c2cccc(O)c2)C1
- Accumulated counts (Rattus norvegicus [9]): 88
- ED50 (Rattus norvegicus [5]): 2.9 µmol/kg

Compound: Oc1cccc([C@H]2CCCN(CCc3ccccc3)C2)c1
- Accumulated counts (Rattus norvegicus [10]): 26
- ED50 (Rattus norvegicus [5]): 6.9 µmol/kg

Compound: CCCN1CCC[C@H](c2cccc(O)c2)C1
- Accumulated counts (Rattus norvegicus [11]): 78
- Dose (Rattus norvegicus [12]): 213 µM/kg
- Dose (Rattus norvegicus [13]): 1.6 µM/kg
- Control (Rattus norvegicus [14]): 81%
- Control (Rattus norvegicus [15]): 86%
- ED50 (Rattus norvegicus [5]): 1.3 µmol/kg
- Level (Rattus norvegicus [16]): 45
- Level (Rattus norvegicus [17]): 63
- Level (Rattus norvegicus [18]): 52
- Level (Rattus norvegicus [19]): 59

Compound: CC(C)N1CCC[C@H](c2cccc(O)c2)C1
- Accumulated counts (Rattus norvegicus [20]): 49
- Dose (Rattus norvegicus [21]): 0.2 µM/kg
- Control (Rattus norvegicus [22]): 77%
- Control (Rattus norvegicus [23]): 85%
- ED50 (Rattus norvegicus [5]): 13 µmol/kg
- Level (Rattus norvegicus [16]): 89
- Level (Rattus norvegicus [17]): 74
- Level (Rattus norvegicus [18]): 80
- Level (Rattus norvegicus [19]): 70

Compound: Oc1cccc([C@H]2CCCNC2)c1
- Accumulated counts (Rattus norvegicus [24]): 47
- ED50 (Rattus norvegicus [5]): 14 µmol/kg

Compound: Oc1cccc([C@@H]2CCCN(CCc3ccccc3)C2)c1
- Accumulated counts (Rattus norvegicus [25]): 71
- ED50 (Rattus norvegicus [5]): 0.13 µmol/kg

Compound: CN1CCc2cccc3c2[C@H]1Cc1ccc(O)c(O)c1-3 [APOMORPHINE]
- ED50 (Rattus norvegicus [5]): 0.22 µmol/kg
- ED50 (Rattus norvegicus [26]): 0.19 µmol/kg

Compound: CCCN1CCC[C@@H](c2cccc(O)c2)C1 [PRECLAMOL]
- Accumulated counts (Rattus norvegicus [27]): 12
- Dose (Rattus norvegicus [2]): 213 µM/kg
- Dose (Rattus norvegicus [28]): 0.8 µM/kg
- Control (Rattus norvegicus [29]): 95%
- Control (Rattus norvegicus [30]): 147%
- ED50 (Rattus norvegicus [5]): 1.7 µmol/kg
- Level (Rattus norvegicus [16]): 162
- Level (Rattus norvegicus [31]): 114
- Level (Rattus norvegicus [17]): 145
- Level (Rattus norvegicus [18]): 100

Compound: CC(C)N1CCC[C@@H](c2cccc(O)c2)C1
- Accumulated counts (Rattus norvegicus [32]): 38
- Dose (Rattus norvegicus [33]): 13 µM/kg
- Control (Rattus norvegicus [34]): 74%
- Control (Rattus norvegicus [35]): 76%
- ED50 (Rattus norvegicus [5]): 0.45 µmol/kg
- Level (Rattus norvegicus [16]): 68
- Level (Rattus norvegicus [31]): 60
- Level (Rattus norvegicus [17]): 81
- Level (Rattus norvegicus [18]): 51
- Dose (Rattus norvegicus [36]): 0.2 µM/kg

Compound: CCCCN1CCC[C@@H](c2cccc(O)c2)C1
- Accumulated counts (Rattus norvegicus [20]): 63
- Dose (Rattus norvegicus [37]): 3.7 µM/kg
- Control (Rattus norvegicus [38]): 84%
- ED50 (Rattus norvegicus [5]): 0.77 µmol/kg
- Level (Rattus norvegicus [16]): 142
- Level (Rattus norvegicus [31]): 91
- Level (Rattus norvegicus [17]): 118
- Level (Rattus norvegicus [18]): 103

Compound: CCCCN1CCC[C@H](c2cccc(O)c2)C1
- Accumulated counts (Rattus norvegicus [20]): 180
- Dose (Rattus norvegicus [39]): 3.7 µM/kg
- Control (Rattus norvegicus [40]): 72%
- Control (Rattus norvegicus [41]): 76%
- Dose (Rattus norvegicus [42]): 53 µM/kg
- ED50 (Rattus norvegicus [5]): 2.2 µmol/kg
- ED50 (Rattus norvegicus [26]): 2.3 µmol/kg
- Level (Rattus norvegicus [16]): 52
- Level (Rattus norvegicus [31]): 55
- Level (Rattus norvegicus [17]): 58
- Level (Rattus norvegicus [18]): 52
